Test [1] relates to hMSCs. In words: CCK-8 cell viability assay on 96-well plates, basal hMSCs. In kind it is cell-based, human. Conditions: for reduction in toxicity from basal hMSCs to their osteogenic progenies: basal hMSCs vs OD1-OD6; for IC50: read-out: IC50 hMSC. (In general: Formazan colour is commonly taken as a measure of viable cells.)
For test [2], the system named is hiPSCs. As to the kind of experiment: CCK-8 cell viability assay on 96-well plates, basal hiPSCs. In kind it is cell-based, human. Conditions: for higher sensitivity of hiPSCs compared to basal hMSCs: ratio of IC50, hiPSCs vs basal hMSCs; for IC50: read-out: IC50 hiPSC; for dependency of effects on stages of hepatogenic differentiation of hiPSCs: Phase I-III.
For test [3], the system named is basal hMSCs. As to the kind of experiment: qHTS CellTiter-Glo viability assay in 1536-well format, basal hMSCs. In kind it is cell-based, human. Conditions: qHTS CTG, basal vs osteogenesis day 1. In outline:
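hMSCs were seeded at 500 cells/well directly in basal or osteogenic differentiation medium (osteogenesis day 1 arm) and held 24 h at 37°C/5% CO₂. A LOPAC library was then added at seven concentrations (0.0029–46 μM, 1:5 serial dilutions) for 48 h. ATP was read by CellTiter-Glo luminescence after 30 min at room temperature. IC₅₀ and efficacy came from dose-response curves, with hit cutoffs of efficacy ≥ 50% and IC₅₀ ≤ 20 μM.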
Background: qHTS replaces the single test concentration by a dilution series.

For test [4], the system named is hMSC-OD1. In words: CCK-8 cell viability assay on 96-well plates, hMSCs osteogenesis Day 1. Format: cell-based. Conditions: Homo sapiens, read-out: IC50 hMSC-OD1.
Test [5] has as its system hMSC-OD3. As to the kind of experiment: CCK-8 cell viability assay on 96-well plates, hMSCs osteogenesis Day 3. In kind it is cell-based. Conditions: Homo sapiens, read-out: IC50 hMSC-OD3.
The subject of test [6] is hMSC-OD6. As to the kind of experiment: CCK-8 cell viability assay on 96-well plates, hMSCs osteogenesis Day 6. Format: cell-based. Conditions: Homo sapiens, read-out: IC50 hMSC-OD6.
Test [7] relates to hepatic differentiation Phase I cells. As to the kind of experiment: CCK-8 cell viability assay, hiPSCs at end of hepatogenic differentiation Phase I. Format: cell-based. Conditions: Homo sapiens, HepA, 48 h, read-out: IC50 Hepa Diff Phase I.
The subject of test [8] is hepatic differentiation Phase II cells. Format: cell-based. Conditions: Homo sapiens, HepA, 48 h, read-out: IC50 Hepa Diff Phase II.
In test [9] the test system is hepatic differentiation Phase III cells. In kind it is cell-based. Conditions: Homo sapiens, HepA, 48 h, read-out: IC50 Hepa Diff Phase III.
Where [10] appears, read: basal hMSCs, 48-hour treatment, CCK-8, mean ± s.e.m., n=3.
Where [11] appears, read: basal hiPSCs, 48-hour treatment, CCK-8, mean ± s.e.m., n=3.

Structures are written as SMILES. Structures can show the parent of a compound that is named as a salt. Where two headings read alike, the source gives them in different places.

The text below walks through data of PMC5756105 (Journal of proteome research, 2017).

Usually IC50 stands for the midpoint of a concentration-inhibition curve. For the compound `CC[n+]1c(/C=C/C=C2/N(C)c3ccccc3C2(C)C)sc2ccccc21.[I-]` [AC-93253], the “reduction in toxicity from basal hMSCs to their osteogenic progenies” value in test [1] is 3~4 fold. In addition, the IC50 came to 3.94 ± 1.18 µM in test [1] (setting [10]) and 0.09 ± 0.038 µM in [2] (setting [11]). In test [2], the “higher sensitivity of hiPSCs compared to basal hMSCs” value was “more than 30 times”. Moreover, the “toxicity to basal hMSCs versus osteogenic hMSCs in primary screening” value in [3] is listed as “much higher toxicity”.

In the case of `CC(=O)[C@]1(O)Cc2c(O)c3c(c(O)c2[C@@H](O[C@H]2C[C@H](N)[C@H](O)[C@H](C)O2)C1)C(=O)c1ccccc1C3=O` [Idarubicin, idarubicin hydrochloride], in test [1] (hMSCs, basal vs OD6, p<0.001), the “decrease in toxicity from basal to OD6” value was determined as 28 fold. Besides, the 50% inhibitory concentration (IC50) stood at 0.38 ± 0.074 µM in test [1] (setting [10]); 2.96 ± 0.22 µM in [4]; 7.43 ± 4.56 µM in test [5]; 10.8 ± 0.43 µM in test [6]; 0.004 ± 0.001 µM in test [2] (Homo sapiens, 48 h); 0.07 ± 0.003 µM in test [7]. For the same compound, the values for the IC50 in [8] and in [9] were 1.25 ± 0.23 µM and 4.99 ± 1.38 µM, respectively. For the same compound, in test [2], the “dependency of effects on stages of hepatogenic differentiation of hiPSCs” value is listed as “significantly dependent”. Further, the “higher sensitivity of hiPSCs compared to basal hMSCs” value in test [2] is “more than 30 times”.

In the case of `O=C1C(SCCO)=C(SCCO)C(=O)c2ccccc21` [NSC 95397], the “differentiation-stage dependency of toxicity on hMSCs” value in test [1] (basal hMSCs vs OD1 to OD6) is “not differentiation-stage dependent”. Moreover, the half-maximal inhibitory concentration (IC50) was found to be 6.55 ± 1.76 µM in [1] (setting [10]) and 6.91 ± 3.01 µM in test [2] (setting [11]).

Turning to `C[C@@]12C(=O)OC(=O)[C@]1(C)[C@H]1CC[C@@H]2O1` [Cantharidin, cantharidin], the IC50 was determined as 1.54 ± 0.5 µM in [1] (Homo sapiens, 48 h); 3.98 ± 0.69 µM in test [4]; 4.95 ± 1.33 µM in test [5]; 6.17 ± 2.55 µM in test [6]; 4.36 ± 1.4 µM in test [2] (Homo sapiens, 48 h); 2.7 ± 0.49 µM in test [7]. The IC50 in test [8] came out at 2.58 ± 0.28 µM; in test [9], 1.12 ± 0.34 µM. In addition, in test [1], the “reduction in toxicity from basal hMSCs to their osteogenic progenies” value was 3~4 fold. Also, the “dependency of effects on stages of hepatogenic differentiation of hiPSCs” value in [2] is “not significantly dependent”.
